Compounds with a hit are over-represented: about 2.7% of the library has one in this group of screens.
PAFAH1B3 FP inh: PAFAH1B3 (human) inhibition. Q15102. recombinant PAFAH1B3, FP-rhodamine probe, fluorescence polarization. inhibition, % at 3.39 µM. 0.28% of 340,000 active. AID 492972;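 active = inhibition above the screen-wide average of all tested compounds plus 3 SD, cut at about 25% in these data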;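 note: 0% = enzyme with DMSO only and 100% = wells lacking PAFAH1B3 protein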
Target sequence (Q15102 whole entry, looked up): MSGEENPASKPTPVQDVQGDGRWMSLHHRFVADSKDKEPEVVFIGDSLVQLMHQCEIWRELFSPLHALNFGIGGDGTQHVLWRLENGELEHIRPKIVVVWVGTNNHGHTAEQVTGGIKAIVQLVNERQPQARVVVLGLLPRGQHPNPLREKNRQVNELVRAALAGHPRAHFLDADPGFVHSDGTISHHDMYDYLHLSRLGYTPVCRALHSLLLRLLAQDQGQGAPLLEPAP
PAFAH1B2 FP inh: blocks human PAF acetylhydrolase 1b catalytic subunit 2; P68402; recombinant PAFAH1B2, FP-rhodamine activity probe, fluorescence polarization; inhibition, % at 3.39 µM; 1.2% of 340,000 active;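 active = inhibition above the mean of all tested compounds plus 3 SD, cut at about 24% in these data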;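 note: 0% = enzyme with DMSO and 100% = wells lacking PAFAH1B2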
ARFGAP1 inhibitor: inhibitors of rat ARFGAP1 | Arfgap1-stimulated ARF1 GTP hydrolysis, GDP FP detection | Q62848 | 0.26% of 360,000 active | inhibition, % at 16.5 µM | AID 651572;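 active = inhibition above a per-plate limit, mean inhibition of low control wells plus 3 SD, cut at about 25% in these data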;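 note: 0% = DMSO wells with enzyme and 100% = wells lacking Arfgap1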
Target sequence (Q62848 1-136 limits assumed): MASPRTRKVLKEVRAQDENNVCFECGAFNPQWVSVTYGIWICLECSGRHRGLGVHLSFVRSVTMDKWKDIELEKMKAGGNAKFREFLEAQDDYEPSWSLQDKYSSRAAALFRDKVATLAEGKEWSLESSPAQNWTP
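material = rat Arfgap1 catalytic domain, aa 1-136 | also added = human ARF1(Δ1-17)-GTP substrate | compound dosing = one concentration, 16.5 µM, DMSO 1.26% | times = GTP hydrolysis reaction 2 h at 25 °C | measured by = FP, GDP Alexa 633 tracer displaced from anti-GDP antibody, 620/688 nm | evaluation = percent inhibition of Arfgap1-stimulated GTP hydrolysis | replication = single well per compound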
ASAP1 inh: inhibitors of human ASAP1 ArfGAP activity; ASAP1-stimulated ARF1 GTP hydrolysis, GDP FP detection; inhibition, % at 16.5 µM; Q9ULH1; 0.19% of 360,000 active; in the data active = inhibition above about 25%;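 note: 0% = vehicle with enzyme and substrate and 100% = no enzyme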
Target sequence (Q9ULH1 325-724 limits assumed): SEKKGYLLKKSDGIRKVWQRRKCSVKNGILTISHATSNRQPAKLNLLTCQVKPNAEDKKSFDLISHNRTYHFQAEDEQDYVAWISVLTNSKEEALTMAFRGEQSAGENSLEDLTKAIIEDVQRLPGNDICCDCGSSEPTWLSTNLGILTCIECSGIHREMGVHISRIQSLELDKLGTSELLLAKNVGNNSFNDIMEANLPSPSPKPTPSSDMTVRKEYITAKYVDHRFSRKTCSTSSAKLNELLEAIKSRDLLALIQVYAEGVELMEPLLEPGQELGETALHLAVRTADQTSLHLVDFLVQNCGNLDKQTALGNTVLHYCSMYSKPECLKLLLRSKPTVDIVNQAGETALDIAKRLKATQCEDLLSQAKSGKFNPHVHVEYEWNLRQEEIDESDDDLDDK
pPAFAH inh: inhibitors of human plasma PAF acetylhydrolase (pPAFAH) | Q13093 | recombinant pPAFAH, FP-rhodamine probe fluorescence polarization | inhibition, % at 3.39 µM | 1.5% of 330,000 active | AID 463082;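 active = inhibition above the mean inhibition across the screen plus 3 SD, cut at about 25% in these data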;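 note: inhibitors block binding of the rhodamine activity-based probe so polarization drops; 0% = enzyme with DMSO and 100% = wells lacking pPAFAH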
PAFAH2 inh: inhibitors of human PAFAH2; 0.99% of 340,000 active; recombinant PAFAH2, FP-rhodamine activity probe, fluorescence polarization; AID 492956; Q99487; inhibition, % at 3.39 µM;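 active = inhibition above the mean over all tested compounds plus 3 SD, cut at about 30% in these data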;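 note: inhibitors block probe labeling of enzyme so polarization drops; 0% = enzyme with DMSO and 100% = wells lacking PAFAH2 protein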
* = called active by the depositor.

How did O=C(O)CCCCCCCCCCCc1ccccc1 do in these assays?
PAFAH1B3 FP inh: 9.8; PAFAH1B2 FP inh: 54.7*; ARFGAP1 inhibitor: -16.3; ASAP1 inh: -13.5; pPAFAH inh: 25.2*; PAFAH2 inh: 16.3

Results for c1ccc(CN2CC[C@@H](Nc3nccn4ccnc34)C2)cc1 ?
ARFGAP1 inhibitor: 8.7; ASAP1 inh: -16.0

Results for O=C(c1cc(S(=O)(=O)N2CCOCC2)c(Cl)cc1Cl)N1CCCC1 ?
PAFAH1B3 FP inh: 1.9; PAFAH1B2 FP inh: 2.6; ARFGAP1 inhibitor: 4.5; ASAP1 inh: 7.3; PAFAH2 inh: -3.9

What do the screens show for `CC(C)(C)c1ccc(NC(=O)N2CCCN(c3ccc([N+](=O)[O-])cn3)CC2)cc1`?
PAFAH1B3 FP inh: 1.3; PAFAH1B2 FP inh: 25.4*; ARFGAP1 inhibitor: 10.9; ASAP1 inh: -4.8; pPAFAH inh: 6.0; PAFAH2 inh: 3.7

How did Cc1ccc(N=C2NC(=O)/C(=C/c3cccn3C)S2)cc1C do in these assays?
ARFGAP1 inhibitor: -1.6; ASAP1 inh: -4.2; pPAFAH inh: 17.2

How did CCOC(=O)C1=C(CSc2nc3c(cc2C#N)CN(C)CC3)OC(N)=C(C#N)C1c1ccc(Cl)cc1 (stereo not drawn) do in these assays?
PAFAH1B3 FP inh: 9.3; PAFAH1B2 FP inh: 3.0; ARFGAP1 inhibitor: 0.1; ASAP1 inh: 0.5; pPAFAH inh: 29.0*; PAFAH2 inh: 4.3

What do the screens show for `CCOC(=O)C1=CCN(S(=O)(=O)c2ccc(Br)cc2)C1c1cccc(Br)c1` (stereo not drawn)?
ARFGAP1 inhibitor: -0.6; ASAP1 inh: -5.2

Results for O=c1[nH][nH]c(-c2ccccc2)c1-c1ccccc1 ?
PAFAH1B3 FP inh: 11.7; PAFAH1B2 FP inh: 24.9*; ARFGAP1 inhibitor: 2.0; ASAP1 inh: 6.8; PAFAH2 inh: 3.1

How did CC[C@]1(C(=O)OC)[C@H]2C(=O)N(C)C(=O)[C@H]2[C@H]2CN=C(SCc3ccc(OC)cc3)N21 do in these assays?
PAFAH1B3 FP inh: 6.5; PAFAH1B2 FP inh: -0.6; ARFGAP1 inhibitor: 0.1; ASAP1 inh: 4.9; pPAFAH inh: -0.1; PAFAH2 inh: 0.0

How did COc1ccc(NC(=O)N(C)C[C@H]2OCc3cn(nn3)CCCC(=O)N([C@@H](C)CO)C[C@@H]2C)cc1 do in these assays?
ARFGAP1 inhibitor: 12.3; ASAP1 inh: -4.0

What do the screens show for `CCOC(=O)C1CSCCS(=O)(=O)N1Cc1ccc(F)cc1` (stereo not drawn)?
ARFGAP1 inhibitor: 13.3; ASAP1 inh: 0.2

How did CN(Cc1cn(Cc2ccc(F)cc2)nn1)C1CN(Cc2cn(Cc3ccc(F)cc3)nn2)S(=O)(=O)C1 (stereo not drawn) do in these assays?
ARFGAP1 inhibitor: 9.7; ASAP1 inh: -12.8

Results for COC(=O)c1sc(-c2ccc(C(C)(C)C)cc2)cc1NC(=O)CSCC(=O)O ?
PAFAH1B3 FP inh: 3.7; PAFAH1B2 FP inh: 2.3; ARFGAP1 inhibitor: -2.0; ASAP1 inh: 7.8; pPAFAH inh: 32.2*; PAFAH2 inh: 5.3

How did O=C(Cn1c2ccccc2c(=O)c2ccccc21)N/N=C/c1ccc(N2CCCC2)c([N+](=O)[O-])c1 do in these assays?
PAFAH1B3 FP inh: 7.2; PAFAH1B2 FP inh: 4.9; ARFGAP1 inhibitor: 6.5; ASAP1 inh: -2.3; pPAFAH inh: 4.8; PAFAH2 inh: 8.7

How did O=C(CSCc1ccc(Br)cc1)N1CCOCC1 do in these assays?
PAFAH1B3 FP inh: 2.8; PAFAH1B2 FP inh: 26.3*; ARFGAP1 inhibitor: 17.4; ASAP1 inh: -6.0; pPAFAH inh: 4.7; PAFAH2 inh: 4.5

What do the screens show for `CN1C(=O)/C(=C/c2ccc(-c3ccccc3[N+](=O)[O-])o2)SC1=Nc1ccc(Cl)c(C(=O)O)c1`?
PAFAH1B3 FP inh: 23.2; PAFAH1B2 FP inh: 16.2; ARFGAP1 inhibitor: -4.5; ASAP1 inh: 5.8; pPAFAH inh: 29.4*; PAFAH2 inh: 31.2*

What do the screens show for `CC(=O)N1C[C@@H](CO)[C@@H](N(C)C(=O)Nc2cccc3ccccc23)C[C@H]1c1ccccc1`?
ARFGAP1 inhibitor: 15.7; ASAP1 inh: -11.7

What do the screens show for `COc1ccccc1CNC(=O)COC(=O)c1ccc(C(=O)c2ccccc2)cc1`?
PAFAH1B3 FP inh: -7.7; PAFAH1B2 FP inh: 46.9*; ARFGAP1 inhibitor: -5.0; ASAP1 inh: 5.3; pPAFAH inh: 23.9; PAFAH2 inh: -5.7

What do the screens show for `CCC(c1nc2ccccc2[nH]1)n1c(C)nc2ccccc21` (stereo not drawn)?
ARFGAP1 inhibitor: -0.8; ASAP1 inh: 0.6

Results for O=S1(=O)N[C@@H](Cc2ccccc2)COc2cc(NC3CC3)ccc21 ?
ARFGAP1 inhibitor: 0.5; ASAP1 inh: 9.4

Results for O=c1[nH]c(=S)[nH]c2c1C(c1ccc(Br)cc1)c1c([nH]c(=S)[nH]c1=O)O2 ?
PAFAH1B3 FP inh: 20.8; PAFAH1B2 FP inh: -3.8; ARFGAP1 inhibitor: -50.0; ASAP1 inh: -22.2; pPAFAH inh: 27.1*; PAFAH2 inh: 54.7*

How did Oc1ccc(-c2n[nH]c(=S)n2Cc2ccccc2)cc1 do in these assays?
PAFAH1B3 FP inh: 4.7; PAFAH1B2 FP inh: 24.6*; ARFGAP1 inhibitor: -4.4; ASAP1 inh: -0.1; pPAFAH inh: -3.0; PAFAH2 inh: 8.4

Results for CCCCOc1ccc(CNC(=O)NS(=O)(=O)c2ccc(OCC(C)C)cc2)cc1 ?
PAFAH1B3 FP inh: 2.9; PAFAH1B2 FP inh: 58.8*; ARFGAP1 inhibitor: -4.3; ASAP1 inh: 7.0; pPAFAH inh: 1.9; PAFAH2 inh: -1.4

What do the screens show for `CCN(CC)S(=O)(=O)c1ccc(O)c(C(=O)OCC(=O)N2CCCc3ccccc32)c1`?
ARFGAP1 inhibitor: 3.2; ASAP1 inh: -6.9

How did Cc1cc(-c2ccc(N=Nc3c(S(=O)(=O)O)cc4cc(S(=O)(=O)O)cc(N)c4c3O)c(C)c2)ccc1N=Nc1c(S(=O)(=O)O)cc2cc(S(=O)(=O)O)cc(N)c2c1O do in these assays?
pPAFAH inh: 53.3*

Results for Cc1ccc(S(=O)(=O)N[C@@H](Cc2ccccc2)C(=O)CCl)cc1 ?
PAFAH1B3 FP inh: 7.4; PAFAH1B2 FP inh: 24.4*; ARFGAP1 inhibitor: -1.3; ASAP1 inh: 13.0; pPAFAH inh: 1.4; PAFAH2 inh: 11.0

How did Cc1ccc(/C=[N+](/C)[O-])cc1 do in these assays?
PAFAH1B3 FP inh: 7.1; PAFAH1B2 FP inh: 6.1; ARFGAP1 inhibitor: -10.1; ASAP1 inh: -2.9; pPAFAH inh: 7.3; PAFAH2 inh: 2.8

What do the screens show for `Cc1c(Br)c(O)c(Br)c(O)c1/C=N/n1c(-c2ccccc2)n[nH]c1=S`?
PAFAH1B3 FP inh: 34.8*; PAFAH1B2 FP inh: 14.0; pPAFAH inh: 14.1; PAFAH2 inh: 22.4

Results for O=C(NCc1ccc(F)cc1)C1CCCN(S(=O)(=O)c2ccc(Br)s2)C1 (stereo not drawn) ?
PAFAH1B3 FP inh: 7.5; PAFAH1B2 FP inh: 12.1; ARFGAP1 inhibitor: 10.1; ASAP1 inh: 2.9; pPAFAH inh: 6.5; PAFAH2 inh: 3.5

What do the screens show for `O=C(COC(=O)c1cccc(S(=O)(=O)NCc2ccccc2)c1)NC1CC1`?
PAFAH1B3 FP inh: 12.8; PAFAH1B2 FP inh: 13.5; ARFGAP1 inhibitor: 0.3; ASAP1 inh: -5.3; pPAFAH inh: 27.1*; PAFAH2 inh: 26.8

What do the screens show for `Cc1ccccc1C(=O)N1CCC(C(=O)NN2C(=O)NC3(CCCCC3)C2=O)CC1`?
PAFAH1B3 FP inh: 0.8; PAFAH1B2 FP inh: -1.7; ARFGAP1 inhibitor: -10.5; ASAP1 inh: -3.7; pPAFAH inh: 3.1; PAFAH2 inh: -12.7
